Compound activity from PubChem.
A selection: hits, their analogues and other compounds. The true share with any hit is near 5.1%.
STAT3 inh – inhibitors of IL-6 induced STAT3 signaling | U3A cells, IL-6 STAT3-luciferase reporter, luminescence; host cell line lacks STAT1 | inhibition, % at 5.5 µM | actives 0.89% (n = 190,000) | AID 862;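 active = inhibition above the mean inhibition across all screened compounds plus 3 SD, cut at about 44% in these data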;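 also: 0% = DMSO only wells and 100% = 100 µM nifuroxazide control wells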
APP 5'UTR act – APP 5'UTR luciferase reporter activation; SH-SY5Y APP 5'UTR luciferase reporter, luminescence; zero percent = DMSO vehicle wells; activation, % at 2 µM; actives 1% (n = 190,000); AID 1276;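 active = activation above a set limit, based on mean plus 3 SD of controls, cut at about 140% in these data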
NF-kB neuron act – compounds increasing NF-kB expression in human neuronal cells. NF-kB reporter expression; stronger effect = higher value. fold change at 12.5 µM. actives 1.6% (n = 190,000). AID 1239; in the data active = fold change above about 3.3
STAT1 act – STAT1 signaling activation. NIH 3T3 STAT1-luciferase reporter, IFN-gamma, luminescence; 100% = IFN-gamma alone, no compound. activation (% of control), % at 5.5 µM. actives 2.6% (n = 200,000). AID 932;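 active = activation above the screen-wide mean activation plus 3 SD, cut at about 130% in these data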;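 also: raw ratio to IFN-gamma control signal so 100% means no change and 0% no light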
STAT3 act – activators of IL-6 induced STAT3 signaling; U3A cells, IL-6 STAT3-luciferase reporter, luminescence; 100% = signal with IL-6 EC80 alone; activation (% of control), % at 5.6 µM; actives 0.91% (n = 190,000);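 active = activation above the screen-wide mean of compound activation plus 3 SD, cut at about 130% in these data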;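 also: 0% = background luminescence of wells with medium and substrate only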
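Assay system – human STAT1-deficient U3A cells with stable STAT3-luciferase reporter · Also added – IL-6 (33 ng/mL) · Schedule – compound 1 h, then IL-6 6 h at 37 °C · Technique – reporter luminescence signal · Evaluation – % activation versus median of IL-6-stimulated wells · Benchmarks – IL-6-only wells as 100% reference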
STAT1 blocker – inhibitors of IFN-gamma induced STAT1 signaling; NIH 3T3 STAT1-luciferase reporter, luminescence; inhibition, % at 5.5 µM; actives 0.35% (n = 200,000); AID 920;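 active = inhibition above a set limit, the mean inhibition across all tested compounds plus 3 SD, cut at about 34% in these data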;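 also: 0% = IFN-gamma with DMSO and 100% = IFN-gamma with 300 µM nifuroxazide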
An asterisk follows results filed as active; ! = repeats disagree.

SMILES	STAT3 inh	APP 5'UTR act	NF-kB neuron act	STAT1 act	STAT3 act	STAT1 blocker
Cc1nc(N2CCCCC2)c(C#N)c(C)c1[N+](=O)[O-]	16	19	1.2	109	89	-10
COc1ccc(N=C2NC(=O)S/C2=C\c2ccc(N(C)C)cc2)cc1	-3	23	1.6	132*	107	-35
CN=c1scc(-c2ccc([N+](=O)[O-])cc2)n1/N=C/c1ccco1	30	196*	1.5	119	80	-21
O=C(O)c1cc([N+](=O)[O-])cc2c1nnn2O	3	5	1	99	98	0
CCCn1nnc(NC(=O)c2ccc(Cl)cc2Cl)n1	-17	58	2	131*	119	-33
c1ccc(OCc2nc(-c3cccs3)no2)cc1	-10	48	3.1	145*	108	-55
Cc1ccc(C(c2nnnn2C2CCCC2)N2c3ccccc3CC2C)cc1 (stereo unspecified)	-5	-1	1.2	102	108	-3
O=C(CSc1ccsc1[N+](=O)[O-])NCCc1ccccc1	-37	-10	1.4	100	136*	0
CCOc1cc(/C=C/C(=O)OCC(=O)NC2CCS(=O)(=O)C2)ccc1OCc1ccccc1 (stereo unspecified)	1	-16	1.1	105	101	-7
Cc1ccc(NC(=O)c2c(O)c3ccccc3n(C)c2=O)nc1	-33	38	2	96	135*	5
CC(=O)Nc1ccc(-c2cn3ccsc3n2)cc1	26	64	3.4*	136*	81	-40
NC1=NC2CS(=O)(=O)CC2S1 (stereo unspecified)	0	6	1.2	99	98	3
CCC1=Nc2cc(C(=O)NCCCOC)ccc2Sc2ccccc21	-11	-95	1.6	107	115	-8
Cc1ccc2[nH]c(-c3ccccc3)cc(=O)c2c1	15	-91	6*	126	88	-29
COc1ccc(/C=N/N(C(C)=O)c2nc(-c3ccc(C)cc3)cs2)cc1	17	-2	1.2	102	88	-2
Cc1cc(C(=O)COC(=O)c2ccc[nH]c2=O)c(C)n1C	-1	1	0.59	110	103	-11
COc1cc(NC(=O)c2cc3sccc3n2C)cc(OC)c1	-31	104	2.5	132*	131	-36
O=c1oc2ccccc2cc1-c1cn2cccnc2n1	33	55	2.6	140*	77	-44
CCOC(=O)C1(CCCc2ccccc2)CCN(C(=O)C2CCCN(C(N)=O)C2)CC1 (stereo unspecified)	-2	16	1.1	96	107	2
CSc1nc2ccc(NC(=O)C3CCCO3)cc2s1 (stereo unspecified)	8	29	2.1	132*	96	-34
CCOC(=O)COc1c(Cl)cc(C2NC(=S)NC(c3ccccc3)=C2C(C)=O)cc1OCC (stereo unspecified)	-32	19	1.1	95	122	5
Cc1cccc2nc(CSc3nnc4ccccn34)cn12	-8	94	2.7	137*	107	-40
N#CC1=C(N)Nc2nc3ccccc3n2C1c1ccc(Cl)cc1 (stereo unspecified)	14	0	1.6	111	90	-12
Cc1ccc(/C=C2/NC(=O)N(c3ccccc3)C2=O)o1	15	32	1.9	116	97	-18
CN1C=CC=C/C1=C1\SC(=S)N(N)C1=O	1	25	1	106	101	-8
SMILES	STAT3 inh	APP 5'UTR act	NF-kB neuron act	STAT1 act	STAT3 act	STAT1 blocker
O=C(NCc1ccco1)c1cc2ccc(O)cc2oc1=O	18	11	1.2	90	88	11
CCOC(=O)c1c(C)nc2c(C)cccn12	12	-10	1.1	98	90	-3
CC(/C=N/Nc1nc(C)cc(=O)[nH]1)=C\c1ccccc1	22	12	1.2	109	88	-9
Cc1ccc([N+](=O)[O-])cc1N=Nc1c(-c2ccc([N+](=O)[O-])cc2)[nH]n(C(N)=S)c1=O	46*	-24	0.51	67	65	35*
CC(=O)Nc1ccc(C2Nc3ccccc3C(=O)N2C2CCCCC2)cc1 (stereo unspecified)	0	6	3.4*	104	104	-5
Cn1c(Sc2ccc(Br)cc2)c(C=O)c2ccccc21	-49	2	0.76	87	157*	16
CCn1cc(C(=O)OCC(=O)c2cc(C)n(-c3ccccc3F)c2C)c(=O)c2ccc(C)nc21	-2	1	1	100	102	0
Cc1ccc(-c2c(C)sc(=NC(=O)c3ccco3)n2C)cc1	31	67	3	129*	76	-32
COc1cccc(/C=N/n2c(N)nc3ccccc32)c1OC	5	42	0.95	104	94	-4
[O-]/[N+](=C/c1cccnc1)c1ccc(Br)cc1	-10	93	2.1	113	114	-12
Cc1cc2nc(-c3ccc(SCc4ccccn4)nc3)[nH]c2cc1C	22	49	2	135*	85	-35
NC(N)=Nc1nc2ccc(Cl)cc2c(=O)[nH]1	0	5	0.98	108	103	-10
O=C(NCc1ccco1)C1CCCN1C(=O)Nc1ccccc1Cl (stereo unspecified)	1	12	1.1	98	106	2
NC(=O)c1ccccc1NC(=O)/C=C/c1cccc(Cl)c1	16	91	1.6	131*	96	-35
COc1cccc(/C=N/Nc2ncnc(N)c2[N+](=O)[O-])c1OC	86*	86	1.7	46	28	59*
Cc1cccc(NC(=O)c2ccc(COc3ccc4ccccc4c3)o2)n1	-7	21	2.3	145*	110	-52
Cc1cc(C)c(C#N)c(Sc2ccccc2N)n1	-77	29	1.1	139*	168*	-43
Cc1nn(-c2cccc(C(F)(F)F)c2)c(Cl)c1/C=N/Nc1cccc(C(=O)O)c1	18	159*	8*	106	85	-6
O=C(Nc1ccc(C#Cc2ccccc2)cc1)C1CC1	-46	110	3.9*	196*	143*	-107
CCOc1ccc(C(=O)/C=C/c2ccc(SC)cc2)cc1	-1	4	0.99	101	105	-1
CNc1nnc(-c2cc3ccccc3oc2=O)s1	21	101	3.2	143*	83	-47
CSc1nc(C)c(CCO)c(=O)[nH]1	10	0	1.2	99	97	0
Cc1nc(-c2ccc(NC(=O)C3CCCCC3)cc2)cs1	26	167*	3.5*	138*	83	-41
